In ChEMBL document CHEMBL1140759, “Synthesis, anti-Toxoplasma gondii and antimicrobial activities of benzaldehyde 4-phenyl-3-thiosemicarbazones and 2-[(phenylmethylene)hydrazono]-4-oxo-3-phenyl-5-thiazolidineacetic acids” (Bioorg Med Chem, 2008):

Assays:
Toxoplasma gondii [1] = assay: Inhibition of intracellular parasite Toxoplasma gondii; assay type: functional, organism-based
How it was run: (§1)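 Infected Vero cultures were exposed to compound at 0.01–30 mM for 24 h, in triplicate per assay. IC50 for infected cells and intracellular parasites was derived by non-linear regression, using trypan blue exclusion.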

Toxoplasma gondii [2] = assay: Antiparasitic activity against Toxoplasma gondii infected african green monkey Vero cells at 0.1 mM assessed as infected cells; assay type: functional
How it was run: (§2)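 Vero cells were infected with RH-strain tachyzoites (5:1 parasite:cell) for 1 h, washed with PBS, and grown 24 h at 37 °C in medium 199 with 5% FCS. Compound was then added for 24 h. Cells were fixed with Bouin's, stained with Giemsa, and at least 400 cells were counted by light microscopy for the percentage infected. Hydroxyurea and sulfadiazine served as references.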

Toxoplasma gondii [3] = assay: Antiparasitic activity against Toxoplasma gondii infected african green monkey Vero cells at 20 mM assessed as infected cells; assay type: functional; how it was run: as §2
Vero = assay: Inhibition of uninfected african green monkey Vero cells; assay type: cell-based; conditions: Chlorocebus sabaeus
Toxoplasma gondii [4] = assay: Antiparasitic activity against Toxoplasma gondii infected african green monkey Vero cells at 5 mM assessed as infected cells; assay type: functional; how it was run: as §2
Toxoplasma gondii [5] = assay: Antiparasitic activity against Toxoplasma gondii infected african green monkey Vero cells at 2 mM assessed as infected cells; assay type: functional; how it was run: as §2
Toxoplasma gondii [6] = assay: Antiparasitic activity against Toxoplasma gondii infected african green monkey Vero cells at 8 mM assessed as infected cells; assay type: functional; how it was run: as §2
Toxoplasma gondii [7] = assay: Inhibition of Toxoplasma gondii infected in african green monkey Vero cells; assay type: functional, organism-based; how it was run: as §1
Micrococcus luteus = assay: Antimicrobial activity against Micrococcus luteus at 300 ug/disc; assay type: functional; conditions: read-out: IZ
How it was run: (§3)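 Disc diffusion on agar plates inoculated with a standardized microbial suspension, with paper discs carrying known compound amounts. DMSO-only discs served as negative controls, and chloramphenicol, rifampicin (bacteria) or nistatin (fungi) as references. The read-out is the mean inhibition zone diameter in mm. Each run was done three times and repeated if results differed.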

Candida [8] = assay: Antimicrobial activity against Candida sp. IMUR4249 at 300 ug/disc; assay type: functional; conditions: read-out: IZ; how it was run: as §3
Bacillus subtilis = assay: Antimicrobial activity against Bacillus subtilis at 300 ug/disc; assay type: functional; conditions: read-out: IZ; how it was run: as §3
Candida [9] = assay: Antimicrobial activity against Candida sp. IMUR1224 at 300 ug/disc; assay type: functional; conditions: read-out: IZ; how it was run: as §3
Mycolicibacterium phlei = assay: Antimicrobial activity against Mycobacterium phlei at 300 ug/disc; assay type: functional; conditions: read-out: IZ; how it was run: as §3
Saccharomyces cerevisiae = assay: Antimicrobial activity against Saccharomyces cerevisiae at 300 ug/disc; assay type: functional; conditions: read-out: IZ; how it was run: as §3
Enterococcus faecalis = assay: Antimicrobial activity against Streptococcus faecalis at 300 ug/disc; assay type: functional; conditions: read-out: IZ; how it was run: as §3
Klebsiella pneumoniae = assay: Antimicrobial activity against Klebsiella pneumoniae at 300 ug/disc; assay type: functional; conditions: read-out: IZ; how it was run: as §3
[10] = tested on: Mycobacterium tuberculosis; assay: Antimicrobial activity against Mycobacterium tuberculosis at 300 ug/disc; assay type: functional; conditions: read-out: IZ
How it was run: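 Agar disc diffusion: paper discs loaded with compound placed on agar plates seeded with a standardised microbial suspension. DMSO-only discs served as negative control. Chloramphenicol and rifampicin (bacteria) or nistatin (fungi) gave reference zones. Read-out was mean zone of inhibition diameter (mm). Each experiment was run three times and repeated if results differed.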

Escherichia coli = assay: Antimicrobial activity against Escherichia coli at 300 ug/disc; assay type: functional; conditions: read-out: IZ; how it was run: as §3
Candida [11] = assay: Antimicrobial activity against Candida sp. IMUR720 at 300 ug/disc; assay type: functional; conditions: read-out: IZ; how it was run: as §3
Staphylococcus aureus = assay: Antimicrobial activity against Staphylococcus aureus at 300 ug/disc; assay type: functional; conditions: read-out: IZ; how it was run: as §3
Candida albicans = assay: Antimicrobial activity against Candida albicans at 300 ug/disc; assay type: functional; conditions: read-out: IZ; how it was run: as §3
[12] = tested on: Mycolicibacterium smegmatis; assay: Antimicrobial activity against Mycobacterium smegmatis at 300 ug/disc; assay type: functional; conditions: read-out: IZ; how it was run: as §3

| Compound | IC50 (Toxoplasma gondii [1]) | Activity (Toxoplasma gondii [2]) | Activity (Toxoplasma gondii [3]) | IC50 (Vero) | Activity (Toxoplasma gondii [4]) | Activity (Toxoplasma gondii [5]) | Activity (Toxoplasma gondii [6]) | IC50 (Toxoplasma gondii [7]) | further results |
| --- | --- | --- | --- | --- | --- | --- | --- | --- | --- |
| Nc1ccc(S(=O)(=O)Nc2ncccn2)cc1 [SULFADIAZINE] | 3000 µM | 53.84% | 0% | 8000 µM | 29.55% | 48.71% | 6.84% | 3000 µM | – |
| O=C(O)CC1S/C(=N\N=C\c2cccc(Cl)c2)N(c2ccccc2)C1=O (stereo not given) | 2000 µM | 53.74% | 0% | 10000 µM | 33.5% | 34.8% | 0% | 3000 µM | zone of inhibition at 300 µg/disc (Micrococcus luteus): 16 mm; zone of inhibition at 300 µg/disc (Candida [8]): 11 mm; zone of inhibition at 300 µg/disc (Bacillus subtilis): < 7 mm; zone of inhibition at 300 µg/disc (Candida [9]): < 7 mm; zone of inhibition at 300 µg/disc (Mycolicibacterium phlei): < 7 mm; zone of inhibition at 300 µg/disc (Saccharomyces cerevisiae): < 7 mm; zone of inhibition at 300 µg/disc (Enterococcus faecalis): 12 mm; zone of inhibition at 300 µg/disc (Klebsiella pneumoniae): < 7 mm; zone of inhibition at 300 µg/disc [10]: < 7 mm; zone of inhibition at 300 µg/disc (Escherichia coli): < 7 mm; zone of inhibition at 300 µg/disc (Candida [11]): < 7 mm; zone of inhibition at 300 µg/disc (Staphylococcus aureus): < 7 mm; zone of inhibition at 300 µg/disc (Candida albicans): < 7 mm; zone of inhibition at 300 µg/disc [12]: < 7 mm |
| S=C(N/N=C/c1ccc(Cl)c(Cl)c1)Nc1ccccc1 | 2000 µM | 49.18% | 0% | 6000 µM | 21.96% | 38.02% | 4.54% | 5000 µM | – |
| COc1cccc(/C=N/NC(=S)Nc2ccccc2)c1 | 1000 µM | 53.6% | 0% | 5000 µM | 9.7% | 34.82% | 5.9% | 2000 µM | – |
| Fc1ccc(/C=N/NC(=S)Nc2ccccc2)cc1 | 1000 µM | 46.59% | 0% | 10000 µM | 28% | 35.2% | 19.83% | 2000 µM | – |
| Cc1ccc(/C=N/NC(=S)Nc2ccccc2)cc1 | 3000 µM | 51.08% | 0% | 8000 µM | 27.84% | 36.78% | 2.96% | 4000 µM | – |
| NC(=O)NO [HYDROXYUREA] | 100 µM | 58.23% | 0% | 1000 µM | 10.4% | 22.78% | 7.37% | 500 µM | – |
| Cc1ccc(/C=N/N=C2\SC(CC(=O)O)C(=O)N2c2ccccc2)cc1 (stereo not given) | 50 µM | 39.2% | 0% | 1000 µM | 0% | 1.23% | 0% | 100 µM | zone of inhibition at 300 µg/disc (Micrococcus luteus): 16 mm; zone of inhibition at 300 µg/disc (Bacillus subtilis): < 7 mm; zone of inhibition at 300 µg/disc (Mycolicibacterium phlei): < 7 mm; zone of inhibition at 300 µg/disc (Enterococcus faecalis): 12 mm; zone of inhibition at 300 µg/disc (Klebsiella pneumoniae): < 7 mm; zone of inhibition at 300 µg/disc [10]: < 7 mm; zone of inhibition at 300 µg/disc (Escherichia coli): < 7 mm; zone of inhibition at 300 µg/disc (Staphylococcus aureus): < 7 mm; zone of inhibition at 300 µg/disc [12]: < 7 mm |
| S=C(N/N=C/c1ccc(Cl)cc1)Nc1ccccc1 | 1500 µM | 70.01% | 0% | 10000 µM | 38.7% | 34.8% | 21.05% | 7000 µM | – |
| COc1cc(/C=N/NC(=S)Nc2ccccc2)cc(OC)c1OC | 2000 µM | 76.37% | 0% | 10000 µM | 24.32% | 72.04% | 23.17% | 3000 µM | – |
| CC(C)(C)c1cc(/C=N/NC(=S)Nc2ccccc2)cc(C(C)(C)C)c1O | 4000 µM | 63.44% | 0% | 10000 µM | 30.51% | 64.07% | 6.42% | 5000 µM | – |
| COc1ccc(/C=N/N=C2\SC(CC(=O)O)C(=O)N2c2ccccc2)cc1 (stereo not given) | – | 27.32% | 0% | 6000 µM | 5.9% | 4.51% | 0% | 500 µM | zone of inhibition at 300 µg/disc (Micrococcus luteus): 16 mm; zone of inhibition at 300 µg/disc (Candida [8]): 16 mm; zone of inhibition at 300 µg/disc (Bacillus subtilis): 11 mm; zone of inhibition at 300 µg/disc (Candida [9]): < 7 mm; zone of inhibition at 300 µg/disc (Mycolicibacterium phlei): < 7 mm; zone of inhibition at 300 µg/disc (Saccharomyces cerevisiae): < 7 mm; zone of inhibition at 300 µg/disc (Enterococcus faecalis): < 7 mm; zone of inhibition at 300 µg/disc (Klebsiella pneumoniae): < 7 mm; zone of inhibition at 300 µg/disc [10]: < 7 mm; zone of inhibition at 300 µg/disc (Escherichia coli): < 7 mm; zone of inhibition at 300 µg/disc (Candida [11]): < 7 mm; zone of inhibition at 300 µg/disc (Staphylococcus aureus): < 7 mm; zone of inhibition at 300 µg/disc (Candida albicans): 15 mm; zone of inhibition at 300 µg/disc [12]: < 7 mm |
| Cc1cccc(/C=N/NC(=S)Nc2ccccc2)c1 | 2000 µM | 66.23% | 0% | 5000 µM | 26.86% | 39.82% | 22.72% | 5000 µM | – |
| Fc1ccccc1/C=N/NC(=S)Nc1ccccc1 | 1000 µM | 91.5% | 0% | 4000 µM | 14.32% | 28.13% | 29.29% | 1500 µM | – |
| COc1cc(/C=N/N=C2\SC(CC(=O)O)C(=O)N2c2ccccc2)ccc1O (stereo not given) | 1000 µM | 46.02% | 0% | 100 µM | 3.5% | 41.96% | 0% | 3000 µM | zone of inhibition at 300 µg/disc (Micrococcus luteus): < 7 mm; zone of inhibition at 300 µg/disc (Bacillus subtilis): < 7 mm; zone of inhibition at 300 µg/disc (Candida [9]): < 7 mm; zone of inhibition at 300 µg/disc (Mycolicibacterium phlei): < 7 mm; zone of inhibition at 300 µg/disc (Saccharomyces cerevisiae): < 7 mm; zone of inhibition at 300 µg/disc (Enterococcus faecalis): < 7 mm; zone of inhibition at 300 µg/disc (Klebsiella pneumoniae): < 7 mm; zone of inhibition at 300 µg/disc [10]: < 7 mm; zone of inhibition at 300 µg/disc (Escherichia coli): < 7 mm; zone of inhibition at 300 µg/disc (Candida [11]): < 7 mm; zone of inhibition at 300 µg/disc (Staphylococcus aureus): < 7 mm; zone of inhibition at 300 µg/disc (Candida albicans): < 7 mm; zone of inhibition at 300 µg/disc [12]: < 7 mm |
| COc1cc(/C=N/NC(=S)Nc2ccccc2)ccc1O | 100 µM | 80.05% | 0% | 6000 µM | 19.3% | 19.7% | 2.6% | 1000 µM | – |
| CN(C)c1ccc(/C=N/NC(=S)Nc2ccccc2)cc1 | 1000 µM | 76.14% | 0% | 6000 µM | 18.14% | 35.81% | 13.46% | 2000 µM | – |
| S=C(N/N=C/c1cccc(Cl)c1)Nc1ccccc1 | 3000 µM | 44.52% | 0% | 10000 µM | 52.06% | 60.69% | 24.49% | 7000 µM | – |
| COc1ccc(/C=N/NC(=S)Nc2ccccc2)cc1 | 1000 µM | 50.43% | 0% | 6000 µM | 19% | 29.39% | 12.36% | 2000 µM | – |
| COc1ccc(/C=N/NC(=S)Nc2ccccc2)c(OC)c1 | 2000 µM | 73% | 1.49% | 5000 µM | 9.2% | 41.44% | 3.6% | 2000 µM | – |
| S=C(N/N=C/c1ccccc1)Nc1ccccc1 | 4000 µM | 82.5% | 0% | 5000 µM | 31.83% | 77.82% | 13.52% | 5000 µM | – |
| S=C(N/N=C/c1ccc(Cl)cc1Cl)Nc1ccccc1 | 1000 µM | 49.33% | 0% | 6000 µM | 31.32% | 33.28% | 12.08% | 2000 µM | – |
